A selection: hits, their analogues and other compounds. The true share with any hit is near 2.1%.
APOBEC3A inh = human APOBEC3A DNA deaminase inhibition | P31941 | recombinant A3A, FAM/TAMRA ssDNA deamination fluorescence | inhibition, % at 20 µM | 330,000 tested, 0.41% active | AID 493011;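 active = at least 40% inhibition at 20 µM here, with at most 30% in a related deaminase screen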
ARFGAP1 inh = inhibitors of rat ARFGAP1. Q62848. Arfgap1-stimulated ARF1 GTP hydrolysis, GDP FP detection. inhibition, % at 16.5 µM. 360,000 tested, 0.26% active. AID 651572;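 active = inhibition above a per-plate limit, mean inhibition of low control wells plus 3 SD, cut at about 25% in these data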
Target sequence (Q62848 1-136 limits assumed): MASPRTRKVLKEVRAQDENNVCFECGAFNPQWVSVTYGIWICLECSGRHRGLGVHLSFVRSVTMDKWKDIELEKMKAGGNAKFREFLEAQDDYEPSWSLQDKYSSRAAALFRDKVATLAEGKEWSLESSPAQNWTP
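system = rat Arfgap1 catalytic domain, aa 1-136 | technique = FP, GDP Alexa 633 tracer displaced from anti-GDP antibody, 620/688 nm | compound = one concentration, 16.5 µM, DMSO 1.26% | medium = HEPES-based buffer, pH 7.5 | timing = compound-enzyme preincubation 20 min, reaction 120 min, detection 60 min, 25 °C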
ASAP1 inh = inhibitors of human ASAP1 ArfGAP activity; Q9ULH1; ASAP1-stimulated ARF1 GTP hydrolysis, GDP FP detection; inhibition, % at 16.5 µM; 360,000 tested, 0.19% active; in the data active = inhibition above about 25%
SUMO Mot1 rescue = blocks SUMOylation pathway, rescuing yeast Mot1-301 growth; S. cerevisiae Mot1-301 growth rescue, ATP luminescence, 38.5C; percent above DMSO median, 100 means doubled; growth rescue, % at 18.8 µM; 320,000 tested, 1% active; AID 2716;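 active = every valid replicate shows activation above 250% relative to neutral control wells; inactive = the rest, any valid replicate at or below 250%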
APOBEC3G inh = blocks human APOBEC3G single-stranded DNA deamination; inhibition, % at 20 µM; 330,000 tested, 0.28% active; Q9HC16; recombinant A3G, ssDNA deamination FAM/TAMRA fluorescence; AID 493012;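 active = inhibition of at least 40% at 20 µM, with no more than 30% in the related APOBEC3A deaminase screen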
Target sequence (Q9HC16 whole entry, looked up): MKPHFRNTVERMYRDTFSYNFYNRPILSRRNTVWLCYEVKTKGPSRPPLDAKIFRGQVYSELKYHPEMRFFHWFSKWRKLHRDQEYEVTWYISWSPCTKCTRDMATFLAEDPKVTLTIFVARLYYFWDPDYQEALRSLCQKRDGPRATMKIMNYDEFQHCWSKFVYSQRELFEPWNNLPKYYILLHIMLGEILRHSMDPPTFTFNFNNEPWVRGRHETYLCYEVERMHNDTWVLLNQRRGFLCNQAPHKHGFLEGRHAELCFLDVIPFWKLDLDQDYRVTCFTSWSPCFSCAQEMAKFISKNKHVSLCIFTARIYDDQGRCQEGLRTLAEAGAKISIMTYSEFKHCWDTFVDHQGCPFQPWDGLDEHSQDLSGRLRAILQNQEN
C2C12 statin = protects C2C12 myotubes from simvastatin toxicity; ATP luminescence, 48 h; scaled: DMSO 0, geranylgeraniol control 100; rescue of ATP level, % at 7.49 µM; 330,000 tested, 0.78% active;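 active = mean ATP rescue above about 67%, or every replicate alone reaching that limit, limit read from the data, passing the limit was not always enough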;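 also: myotubes were challenged with 10 µM simvastatin during compound exposure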
Mot1 SUMO dose = inhibits SUMO pathway, affecting Mot1-301 yeast growth | shares compounds with SUMO Mot1 rescue | S. cerevisiae Mot1-301 galactose growth, ATP luminescence, 24 h; -100 = growth of slx-deleted rescue strain | growth activity, percent, % at 42 µM | 2,300 tested, under 10 active | AID 493004;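 active = Signal drops as the depositor expects, and the fitted half-maximal dose is no more than ten times the top valid tested dose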;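 also: more negative values mean stronger growth rescue toward the control strain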
Hits are given with their value; 0 = inactive; - = no result given; + = active, no number.

SMILES | APOBEC3A inh | ARFGAP1 inh | ASAP1 inh | SUMO Mot1 rescue | APOBEC3G inh | C2C12 statin | Mot1 SUMO dose
C[N+]1(CC2COC3(CCCCC3)O2)CCCC1 (centres undefined) | 0 | 0 | 0 | 0 | 0 | - | -
CCN1CCN(c2ccc(S(=O)(=O)N3CCCCC3)cc2NC(=O)Cc2ccccc2F)CC1 | 0 | 0 | 0 | 0 | 0 | 0 | -
COc1ccc(NC(=O)Nc2ccc(OC)cc2)cc1 | 0 | 0 | 0 | 391.5 | 0 | 0 | 0
CCC(c1nc2ccccc2c(=O)n1-c1nc2ccccc2s1)N1C(=O)c2ccccc2C1=O (centres undefined) | 0 | 0 | 0 | 359 | 0 | 0 | 0
CN1C(=S)N2CCCN2C1c1ccccc1 (centres undefined) | 0 | 0 | 0 | 0 | 0 | 0 | -
C[C@H]1CN=C(Nc2ccccc2)N1CCC1CCCC1 | 0 | 0 | 0 | 920.7 | 0 | 0 | 0
O=C(Nc1ccc2c(c1)OCO2)N[C@H]1CC[C@@H](CCNC(=O)C2CC2)O[C@@H]1CO | - | - | - | - | - | 0 | -
CC(C)NC(=O)Nc1ccc2c(c1)C(=O)N([C@H](C)CO)C[C@@H](C)[C@H](CN(C)Cc1ccncc1)O2 | - | - | - | - | - | 0 | -
CC(C)C(NC(=O)c1ccccc1)C(=O)NCC(c1ccccc1)N(C)C (centres undefined) | 0 | 0 | 0 | + | 0 | - | 0
Cc1cc(C)n2nc(SCC(=O)NC3CCCC(C)C3C)nc2n1 (centres undefined) | 0 | 0 | 0 | 516.8 | 0 | 0 | 0
COc1ccc2c(c1)OC[C@H]1[C@H]2N2C(=O)c3cc(F)ccc3NC(=O)[C@@]2(C)[C@H]1c1ccccc1 | 0 | 0 | 0 | + | 0 | 0 | 0
COc1cc2c(cc1OC)-c1nnnn1C(C)(C)C2 | 0 | 0 | 0 | 0 | 0 | 0 | -
O=C(NCC1CC1)[C@H]1[C@H](CO)[C@H]2Cn3c(ccc(C4=CCCCC4)c3=O)[C@H]2N1Cc1ccccc1F | - | - | - | - | - | 0 | -
COC(=O)c1ccc(NC(=O)Nc2ccc(OC)cc2)cc1 | 0 | 0 | 0 | 0 | 0 | 0 | -
Cc1nc2ccccc2n(CC(=O)Nc2cc(Cl)cc(Cl)c2)c1=O | 0 | 0 | 0 | + | 0 | - | 0
COc1ccc(OC(=O)c2cccc(S(=O)(=O)N3CCCC3)c2)cc1 | 0 | 0 | 0 | 0 | 0 | 0 | -
COc1ccccc1-c1ccc2c(c1)O[C@H](CN(C)C(=O)c1cccnc1)[C@H](C)CN([C@H](C)CO)S2(=O)=O | - | - | - | - | - | 0 | -
C[C@@]12C(=O)Nc3cc(F)ccc3C(=O)N1[C@H]1c3ccccc3OC[C@@H]1[C@@H]2c1ccccc1 | 0 | - | - | + | 0 | 0 | 0
COC(=O)c1sc(NC(=O)c2ccc(Cn3cc(Cl)cn3)o2)c(C#N)c1C | 0 | 0 | 0 | + | 0 | - | 0
Cn1c(=NC(=O)COc2ccccc2)sc2cc(F)cc(F)c21 | 0 | - | - | 447.9 | 0 | - | 0
Cc1cccc(OCc2nnc(SCC(=O)N3c4ccccc4CC3C)n2C)c1C (centres undefined) | 0 | 0 | 0 | 399.8 | 0 | 0 | 0
CCCCn1c(N)c(-c2nc3ccccc3o2)c2c([N+](=O)[O-])nn(CC)c(=O)c21 | 0 | 0 | 0 | 0 | 0 | - | -
CC(C)C(=O)Nc1ccc(-c2nc3cccnc3o2)cc1 | 0 | 0 | 0 | 665.8 | 0 | 0 | 0
CC(=O)Nc1cccc(OCC(=O)NS(=O)(=O)c2ccc(C)cc2)c1 | 0 | - | - | 846 | 0 | 0 | 0
Cc1cc(NC(=O)C(C)SCC(=O)O)no1 (centres undefined) | 0 | 0 | 0 | 0 | 0 | - | -
SMILES | APOBEC3A inh | ARFGAP1 inh | ASAP1 inh | SUMO Mot1 rescue | APOBEC3G inh | C2C12 statin | Mot1 SUMO dose
Cc1cc(C(=O)CN2C(=O)NC3(CCCc4sccc43)C2=O)c(C)n1-c1ccccc1 (centres undefined) | 0 | 0 | 0 | 0 | 0 | - | -
O=C(CSc1nnnn1C1CCCCC1)Nc1ccccc1F | 0 | 0 | 0 | 0 | 0 | - | -
Nc1cc(C(=O)OCC(=O)N2CCOCC2)ccc1Cl | 0 | 0 | 0 | 399 | 0 | 0 | 0
Cc1ccccc1OCc1nnc(SCC(=O)N2CCc3ccccc32)n1C | 0 | 0 | 0 | 0 | 0 | 0 | -
O=C(Nc1cnn(Cc2ccc(Cl)cc2)c1)c1ccc([N+](=O)[O-])cc1 | 0 | 0 | 0 | 390.2 | 0 | - | 0
CCn1c(C)c(C(C)=O)c(N2CCN(c3ccc(F)cc3)CC2)nc1=S | 0 | 0 | 0 | 917 | 0 | - | 0

High-throughput results as filed in PubChem.
